The nature of test [1]: inhibitors of TNFa-induced NFkB p65 translocation, primary screen, imaging, HUVEC, MLSMR starter and 10KST1 sets (AID 438;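 active = inhibition above 20% together with a positive visual image hit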;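 also: compound added about 3h40 before a 20 min TNFalpha stimulation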;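 as to inhibition: signal is the nuclear over cytoplasmic p65 intensity ratio per well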). The conditions noted are these: HUVEC TNFa-induced p65 nuclear translocation; cell count: measured here: nuclei count (cytotoxicity indicator), at 2.08 µM; inhibition: at 2 µM, stronger effect = higher value, 0% TNFa-plus-vehicle, 100% no-TNFa wells.
The nature of test [2]: inhibitors of mutant huntingtin aggregation, primary screen, imaging, exon1htt(103Q)mCFP cells, high-content imaging (AID 483;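 active = visual image review flags a hit and inhibition of aggregation exceeds 20%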;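 also: compound exposure lasted 3 days before fixation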;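 as to nuclei count: percent of the per-plate median nuclei count of sample wells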). As to conditions: exon1htt(103Q)mCFP cell line, aggregate imaging, at 2 µM; inhibition of aggregation: stronger effect = higher value; nuclei count: measured here: cell count, toxicity.
A short description of test [3]: inhibitors of E-selectin induction by TNFa, primary screen, imaging, HUVEC, immunofluorescence, MLSMR starter and 10KST1 sets (AID 487;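 active = visually confirmed hit in the image check and inhibition above 20%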;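 as to inhibition: signal is fraction of cell area covered by stained E-selectin grains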;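 as to nuclei count: 100% = median nuclei count of all wells on the same plate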). The conditions noted are these: HUVEC TNFalpha-induced E-selectin immunofluorescence imaging, at 2 µM; inhibition: stronger effect = higher value; nuclei count: measured here: cell number, toxicity.
In test [4] the target is Voltage-gated potassium channel subunit beta-2 (Rattus norvegicus) (UniProt P62483). The test is described as follows: KvBeta enzyme negative modulators, primary screen, biochemical, NADPH fluorescence (AID 622).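 Also: slope of raw intensity against log time taken from 70 to 1610 s.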 As to conditions: recombinant KvBeta, 4-cyanobenzaldehyde reduction, at 10 µM, stronger effect = higher value.
Sequence of Voltage-gated potassium channel subunit beta-2 (Rattus norvegicus) (P62483 whole entry, looked up): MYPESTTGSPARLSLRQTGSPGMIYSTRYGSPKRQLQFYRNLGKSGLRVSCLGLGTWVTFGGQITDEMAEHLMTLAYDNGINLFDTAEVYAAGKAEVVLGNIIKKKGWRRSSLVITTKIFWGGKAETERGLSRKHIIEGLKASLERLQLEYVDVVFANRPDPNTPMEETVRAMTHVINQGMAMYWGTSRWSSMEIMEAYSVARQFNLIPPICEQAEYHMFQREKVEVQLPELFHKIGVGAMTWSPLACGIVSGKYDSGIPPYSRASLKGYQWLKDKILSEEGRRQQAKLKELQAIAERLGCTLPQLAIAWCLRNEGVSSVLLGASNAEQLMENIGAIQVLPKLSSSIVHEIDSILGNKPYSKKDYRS
For test [5] the target is unchanged. Kind of test: KvBeta positive modulators, primary screen, biochemical, NADPH fluorescence (AID 623;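 active = NADPH fluorescence slope more negative than the mean of all samples by about 3 SD, 99.7% confidence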;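 also: fluorescence intensity change per second fitted from 20 to 320 s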). As to conditions: Recombinant KvBeta, NADPH fluorescence decrease slope, 10 min; at 10 µM; stronger effect = lower value.
Test [6] deals with Muscarinic acetylcholine receptor M4 (Homo sapiens) (UniProt P08173). Kind of test: compounds altering M4/GIRK thallium flux, either direction, primary screen, M4 allosteric agonist project, cell-based, HEK293 M4/GIRK, BTC-AM (AID 625;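 active = fluorescence slope after compound addition differing from the mean of all tested samples at 99.7% confidence, mostly higher but some lower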;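 also: thallium influx through GIRK channels coupled to M4 in HEK293 cells with BTC-AM dye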). The conditions noted are these: at 10 µM, actives lie on both sides. The essentials:
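Material – HEK293 cells with M4 receptor and GIRK channels · Buffer or medium – pH 7.3 thallium assay buffer · Doses – one dose, 10 µM final · Timing – cells overnight at 37 °C, BTC-AM loading 1 h, reads 2 min total · Measured by – kinetic fluorescence with BTC-AM dye · Controls – carbachol and DMSO controls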

Test [7] in a line: inhibitors of Sendai virus-induced IRF3 signaling, primary screen, TLR/RLR signaling modifier project, cell-based, Sendai virus stimulus, luciferase, 10K MLSCN set (AID 602276;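 active = inhibition at or above 50% at 10 µM; inactive = inhibition below 50%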;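 also: firefly luciferase from ISG56 promoter only with Renilla not read in this screen; 0% = Sendai virus plus DMSO and 100% = medium plus DMSO without virus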). The conditions noted are these: HEK293 RL24 IRF3 luciferase reporter, at 10 µM, stronger effect = higher value. On the technique in general: In a reporter assay the amount or activity of a reporter protein is the signal.

Test [8] is described as follows: inhibitors of poly I:C-induced TLR3 signaling, primary screen, cell-based, poly I:C stimulus, luciferase, 10K MLSCN set (AID 602277;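 active = inhibition of the reporter signal at or above 50%; inactive = inhibition below 50%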). The conditions noted are these: HEK293-TLR3 RL24 IRF3 luciferase reporter, at 10 µM, stronger effect = higher value.

Structures are written as SMILES. The source made the active and inactive calls.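 The calls were made as follows, unless noted: active = fluorescence slope higher than the sample average by over 3 SD (cut at about -0.22 in these data, passing the limit was not always enough); inactive = the rest.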

Sequence of Muscarinic acetylcholine receptor M4 (Homo sapiens) (P08173 whole entry, looked up): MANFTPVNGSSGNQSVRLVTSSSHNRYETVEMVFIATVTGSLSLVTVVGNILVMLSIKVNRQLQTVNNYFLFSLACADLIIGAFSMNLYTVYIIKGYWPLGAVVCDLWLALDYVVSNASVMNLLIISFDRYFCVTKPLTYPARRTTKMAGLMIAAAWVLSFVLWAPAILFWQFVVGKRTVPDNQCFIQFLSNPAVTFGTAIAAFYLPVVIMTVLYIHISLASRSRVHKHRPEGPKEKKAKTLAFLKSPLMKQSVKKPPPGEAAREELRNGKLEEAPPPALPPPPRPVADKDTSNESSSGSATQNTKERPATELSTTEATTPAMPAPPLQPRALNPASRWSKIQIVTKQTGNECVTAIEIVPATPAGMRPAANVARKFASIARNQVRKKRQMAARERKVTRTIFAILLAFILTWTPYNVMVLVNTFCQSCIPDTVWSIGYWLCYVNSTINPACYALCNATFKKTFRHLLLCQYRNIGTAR

By inhibition is commonly meant the drop in the measured response relative to a control, in per cent. Take `COc1cc2c(cc1OC)C(c1cc(OC)c(OC)c(OC)c1)NCC2` (centres undefined): the cell count in test [1] is 514. The inhibition was 1.8% (inactive) in test [1], -28.8% (inactive) in test [3], 15.4% (inactive) in test [7] and 20.5% (inactive) in test [8]. For the same compound, the inhibition of aggregation in test [2] is 10.4% (inactive). Besides, the nuclei count was 104% in test [2] and 102% in test [3]. The fluorescence slope in test [4] was -0.546 (inactive); in test [6] it was 0.00597 (inactive). The NADPH fluorescence slope in test [5] is -2.1e-05 (inactive).
`CSc1ccccc1C(=O)NC1CC2CCC1C2` (centres undefined): in test [1], the cell count was 246. Further, the inhibition is 4.5% (inactive) in test [1], 15.4% (inactive) in test [3], 24.1% (inactive) in test [7] and 24.1% (inactive) in test [8]. Besides, the inhibition of aggregation in test [2] was 13.1% (inactive). Besides, the nuclei count in test [2] amounted to 93.5%; in test [3] it was 91.1%. The figures for the fluorescence slope in test [4] and in test [6] were -0.535 (inactive) and 0.00469 (inactive), respectively. For the same compound, in test [5], the NADPH fluorescence slope is -1.1e-05 (inactive).
Regarding `Cc1ccccc1Cn1nc(C)c(NC(=O)c2noc3c2CCCC3)c1C`, the cell count in test [1] was 191. Moreover, the inhibition in test [1] was -1.3% (inactive); in test [3], -13.5% (inactive); in test [7], -24.6% (inactive); in test [8], -32% (inactive). In addition, the inhibition of aggregation in test [2] was 7.3% (inactive). For the same compound, the figures for the nuclei count in test [2] and in test [3] were 101% and 120%, respectively. Further, the fluorescence slope is -0.571 (inactive) in test [4] and 0.00499 (inactive) in test [6]. The NADPH fluorescence slope in test [5] was -2.7e-05 (inactive).
`O=C(O)C1C2C=CC(O2)C1C(=O)NCc1ccc(Cl)cc1` (centres undefined): in test [1], the cell count worked out at 714. The inhibition is -7.5% (inactive) in test [1], 16.4% (inactive) in test [3], 11.9% (inactive) in test [7] and 5.33% (inactive) in test [8]. The inhibition of aggregation in test [2] is 22.6% (inactive). Further, the nuclei count in test [2] is 95.5%; in test [3] it was 100%. For the same compound, the fluorescence slope in test [4] was -0.531 (inactive); in test [6], 0.0043 (inactive). Moreover, in test [5], the NADPH fluorescence slope is -3.3e-05 (inactive).
As for `Cc1onc(-c2ccccc2)c1C(=O)Nc1ccnn1C1CCCCC1`, the cell count in test [1] came out at 387. Besides, the inhibition in test [1] was 1.4% (inactive); in test [3], 8.4% (inactive); in test [7] it was 9.16% (inactive); in test [8], 18.3% (inactive). In addition, the inhibition of aggregation in test [2] was 0.6% (inactive). Besides, the nuclei count came to 94.4% in test [2] and 81.7% in test [3]. Besides, the values for the fluorescence slope in test [4] and in test [6] were -0.367 (inactive) and 0.00689 (inactive), respectively. The NADPH fluorescence slope in test [5] was -8.4e-05 (inactive).
`CCC(=O)c1ccc(OCC(=O)N2CCc3cc(OC)c(OC)cc3C2)cc1`: in test [1], the cell count came to 369. For the same compound, the inhibition was 10.8% (inactive) in test [1], 25.9% (inactive) in test [3], 3.27% (inactive) in test [7] and 12.3% (inactive) in test [8]. The inhibition of aggregation in test [2] was 17.3% (inactive). Besides, the nuclei count in test [2] amounted to 91.3%; in test [3], 99.5%. Besides, the fluorescence slope was -0.577 (inactive) in test [4] and 0.00901 (inactive) in test [6]. Further, the NADPH fluorescence slope in test [5] was -4.3e-05 (inactive).
As for `Cc1cc(C2C(C#N)=C(N)SC(N)=C2C#N)c(C)s1`, the cell count in test [1] worked out at 755. Also, the inhibition was -5% (inactive) in test [1], -27.1% (inactive) in test [3], 8.05% (inactive) in test [7] and 20.2% (inactive) in test [8]. Also, the inhibition of aggregation in test [2] is -30.7% (inactive). In addition, the nuclei count in test [2] stood at 102%; in test [3] it was 130%. The fluorescence slope in test [4] is -0.573 (inactive); in test [6] it was 0.00245 (inactive). Besides, the NADPH fluorescence slope in test [5] was -8.5e-05 (inactive).
Consider `O=C(c1ccco1)N1CCN(C(=O)C2CCN(S(=O)(=O)c3cccc4nsnc34)CC2)CC1`, for which the cell count in test [1] amounted to 549. Besides, the inhibition is 9.4% (inactive) in test [1], 8.2% (inactive) in test [3], 8.36% (inactive) in test [7] and 18.1% (inactive) in test [8]. Further, the inhibition of aggregation in test [2] is 5.1% (inactive). For the same compound, the nuclei count was determined as 104% in test [2] and 96.4% in test [3]. In addition, the fluorescence slope in test [4] is -0.468 (inactive); in test [6], 0.00637 (inactive). The NADPH fluorescence slope in test [5] is 0.000197 (inactive).
On to `CC(c1nnc(SCC(=O)Nc2sccc2C#N)n1-c1ccc(Cl)cc1)N(C)C` (centres undefined), for which the cell count in test [1] is 539. Besides, the inhibition in test [1] is -20.1% (inactive); in test [3] it was -28.9% (inactive); in test [7], 17.6% (inactive); in test [8], 25.1% (inactive). Besides, the inhibition of aggregation in test [2] is 2% (inactive). In addition, the nuclei count in test [2] amounted to 101%; in test [3], 143%. Further, the fluorescence slope in test [4] is -0.463 (inactive); in test [6], 0.00514 (inactive). Also, the NADPH fluorescence slope in test [5] is -2.7e-05 (inactive).
Regarding `COc1cc(NC(=O)c2ccc(COCC(F)(F)F)o2)cc(OC)c1OC`, the cell count in test [1] is 753. Besides, the inhibition in test [1] is -11.9% (inactive); in test [3], -71% (inactive); in test [7] it was 15.8% (inactive); in test [8], 24.7% (inactive). For the same compound, in test [2], the inhibition of aggregation is -25% (inactive). Besides, the values for the nuclei count in test [2] and in test [3] were 116% and 118%, respectively. For the same compound, the fluorescence slope in test [4] is -0.553 (inactive); in test [6], 0.00529 (inactive). Moreover, the NADPH fluorescence slope in test [5] was -4.6e-05 (inactive).
Turning to `COC(=O)c1sc(NC(=O)c2ccoc2C)nc1C`, the cell count in test [1] is 554. The inhibition was -7.5% (inactive) in test [1], 15.5% (inactive) in test [3], -18.1% (inactive) in test [7] and -76.5% (inactive) in test [8]. For the same compound, the inhibition of aggregation in test [2] is 8.8% (inactive). Besides, the nuclei count came to 94.1% in test [2] and 98% in test [3]. Also, the fluorescence slope in test [4] is -0.557 (inactive); in test [6], 0.00464 (inactive). The NADPH fluorescence slope in test [5] is 8.6e-06 (inactive).
For the compound `COC(=O)c1nn(-c2ccc(-c3ccccc3)cc2)cc1O`, the cell count in test [1] stood at 281. For the same compound, the inhibition in test [1] is 6% (inactive); in test [3], 9.1% (inactive); in test [7], 6.22% (inactive); in test [8], 7.64% (inactive). Besides, the inhibition of aggregation in test [2] was 14.9% (inactive). Besides, the results for the nuclei count in test [2] and in test [3] were 99.2% and 111%, respectively. The fluorescence slope in test [4] was -0.493 (inactive); in test [6], 0.00465 (inactive). The NADPH fluorescence slope in test [5] is -1.1e-05 (inactive).
`CC(C)(C)N=C1NC(=NC(C)(C)C)c2ccccc21`: the cell count in test [1] amounted to 716. Moreover, the inhibition was 2.3% (inactive) in test [1], -18.9% (inactive) in test [3], 5.9% (inactive) in test [7] and 5.38% (inactive) in test [8]. Further, the inhibition of aggregation in test [2] is -5.7% (inactive). For the same compound, the nuclei count was 106% in test [2] and 107% in test [3]. Further, the fluorescence slope was -0.525 (inactive) in test [4] and 0.00395 (inactive) in test [6]. Also, the NADPH fluorescence slope in test [5] was -7.9e-06 (inactive).
Regarding `Cc1cc(NC(=O)c2ccc3nc(-c4ccccc4)c(-c4ccccc4)nc3c2)no1`, the cell count in test [1] is 536. Also, the inhibition in test [1] was -0.9% (inactive); in test [3] it was -66.9% (inactive); in test [7], -16% (inactive); in test [8] it was -16.7% (inactive). In addition, the inhibition of aggregation in test [2] is -14.8% (inactive). In addition, the values for the nuclei count in test [2] and in test [3] were 102% and 106%, respectively. Also, the fluorescence slope in test [4] was -0.463 (inactive); in test [6] it was 0.00551 (inactive). Moreover, the NADPH fluorescence slope in test [5] was -2.8e-05 (inactive).
